Common to all, as to type: functional
In test [1] the test system is Staphylococcus aureus. The experiment in a line: Antimicrobial activity against Staphylococcus aureus 6 expressing inducible ermB after 20 hrs by agar dilution method. A digest of the protocol:
(§1)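 Agar dilution MIC. S. aureus seed culture was grown in sensitivity test broth. Cell suspension (about 10⁶ CFU/ml) was inoculated onto sensitivity disk agar with 5% horse blood and incubated at 37 °C for 20 h. MIC was the lowest drug concentration that prevented visible growth.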
(In general: In agar dilution the substance is mixed into plates at graded concentrations.)

Test [2] deals with Haemophilus influenzae. The experiment in a line: Antimicrobial activity against drug-susceptible Haemophilus influenzae 1 after 20 hrs by agar dilution method. The conditions noted are these: Haemophilus influenzae, 20 h; read-out: MIC. An outline of the steps: (§2)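 Streptococci, H. influenzae and M. catarrhalis were precultured on blood agar plates. Suspensions of about 10⁶ CFU/ml were inoculated onto sensitivity disk agar supplemented with 5% horse blood and incubated at 37 °C for 20 h. MIC was read as the lowest drug concentration with no visible growth.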

The test system of test [3] is Moraxella catarrhalis. The experiment in a line: Antimicrobial activity against drug-susceptible Moraxella catarrhalis 2 after 20 hrs by agar dilution method. The conditions noted are these: Moraxella catarrhalis, 20 h; read-out: MIC. A digest of the protocol:
as §2

Test [4] relates to Streptococcus pneumoniae. The experiment in a line: Antimicrobial activity against Streptococcus pneumoniae 6 constitutively expressing ermB after 20 hrs by agar dilution method. Particulars: Streptococcus pneumoniae, 20 h; read-out: MIC. A digest of the protocol:
as §2

Test [5] concerns Streptococcus pneumoniae. Kind of test: Antimicrobial activity against drug-susceptible Streptococcus pneumoniae DP1 Type1 after 20 hrs by agar dilution method. The conditions noted are these: Streptococcus pneumoniae, 20 h; read-out: MIC. An outline of the steps:
as §2

Test [6] has as its system Staphylococcus aureus. The experiment in a line: Antimicrobial activity against drug-susceptible Staphylococcus aureus 2 after 20 hrs by agar dilution method. The conditions noted are these: Staphylococcus aureus, 20 h; read-out: MIC. An outline of the steps:
as §1

In test [7] the test system is Staphylococcus aureus. Kind of test: Antimicrobial activity against Staphylococcus aureus 4 constitutively expressing ermA after 20 hrs by agar dilution method. An outline of the steps: as §1
In test [8] the test system is Streptococcus pyogenes. The experiment in a line: Antimicrobial activity against drug-susceptible Streptococcus pyogenes 1 after 20 hrs by agar dilution method. Particulars: Streptococcus pyogenes, 20 h; read-out: MIC. A digest of the protocol:
as §2

Test [9] deals with Haemophilus influenzae. The experiment in a line: Antimicrobial activity against drug-susceptible Haemophilus influenzae 2 after 20 hrs by agar dilution method. Particulars: Haemophilus influenzae, 20 h; read-out: MIC. A digest of the protocol: as §2
For test [10], the system named is Streptococcus pneumoniae. Kind of test: Antimicrobial activity against Streptococcus pneumoniae 8 expressing inducible ermB after 20 hrs by agar dilution method. Particulars: Streptococcus pneumoniae, 20 h; read-out: MIC. A digest of the protocol:
as §2

The test system of test [11] is Streptococcus pneumoniae. Kind of test: Antimicrobial activity against Streptococcus pneumoniae 9 expressing mefA after 20 hrs by agar dilution method. Particulars: Streptococcus pneumoniae, 20 h; read-out: MIC. An outline of the steps: as §2
Test [12] has as its system Streptococcus pneumoniae. The experiment in a line: Antimicrobial activity against Streptococcus pneumoniae 10 expressing mefA after 20 hrs by agar dilution method. The conditions noted are these: Streptococcus pneumoniae, 20 h; read-out: MIC. A digest of the protocol: as §2
For test [13], the system named is Streptococcus pyogenes. Kind of test: Antimicrobial activity against Streptococcus pyogenes 3 expressing mefA after 20 hrs by agar dilution method. Particulars: Streptococcus pyogenes, 20 h; read-out: MIC. An outline of the steps:
as §2

The subject of test [14] is Staphylococcus aureus. Kind of test: Antimicrobial activity against Staphylococcus aureus 5 expressing inducible ermB after 20 hrs by agar dilution method. Particulars: Staphylococcus aureus, 20 h; read-out: MIC. An outline of the steps: as §1
In test [15] the test system is Moraxella catarrhalis. The experiment in a line: Antimicrobial activity against drug-susceptible Moraxella catarrhalis 1 after 20 hrs by agar dilution method. The conditions noted are these: Moraxella catarrhalis, 20 h; read-out: MIC. A digest of the protocol: as §2
The subject of test [16] is Haemophilus influenzae. The experiment in a line: Antimicrobial activity against drug-susceptible Haemophilus influenzae 3 after 20 hrs by agar dilution method. Particulars: Haemophilus influenzae, 20 h; read-out: MIC. A digest of the protocol:
as §2

The test system of test [17] is Streptococcus pyogenes. Kind of test: Antimicrobial activity against Streptococcus pyogenes 2 constitutively expressing ermB after 20 hrs by agar dilution method. An outline of the steps: as §2
Test [18] relates to Staphylococcus aureus. Kind of test: Antimicrobial activity against drug-susceptible Staphylococcus aureus 3 after 20 hrs by agar dilution method. Particulars: Staphylococcus aureus, 20 h; read-out: MIC. An outline of the steps: as §1
Test [19] has as its system Staphylococcus aureus. Kind of test: Antimicrobial activity against drug-susceptible Staphylococcus aureus 209P JC-1 after 20 hrs by agar dilution method. Particulars: Staphylococcus aureus, 209P, 20 h; read-out: MIC. An outline of the steps: as §1
In test [20] the test system is Streptococcus pneumoniae. The experiment in a line: Antimicrobial activity against Streptococcus pneumoniae 5 constitutively expressing ermB/mefA after 20 hrs by agar dilution method. The conditions noted are these: Streptococcus pneumoniae, 20 h; read-out: MIC. A digest of the protocol:
as §2

Test [21] deals with Haemophilus influenzae. Kind of test: Antimicrobial activity against drug-susceptible Haemophilus influenzae 4 after 20 hrs by agar dilution method. The conditions noted are these: Haemophilus influenzae, 20 h; read-out: MIC. A digest of the protocol:
as §2

In test [22] the test system is Streptococcus pneumoniae. Kind of test: Antimicrobial activity against Streptococcus pneumoniae 7 expressing inducible ermB after 20 hrs by agar dilution method. Particulars: Streptococcus pneumoniae, 20 h; read-out: MIC. A digest of the protocol: as §2
The test system of test [23] is Streptococcus pneumoniae. The experiment in a line: Antimicrobial activity against drug-susceptible Streptococcus pneumoniae 2 after 20 hrs by agar dilution method. The conditions noted are these: Streptococcus pneumoniae, 20 h; read-out: MIC. A digest of the protocol: as §2

This is an account of results in ChEMBL document CHEMBL1151705, “Novel azalides derived from 16-membered macrolides. Part II: Isolation of the linear 9-formylcarboxylic acid and its sequential macrocyclization with an amino alcohol or an azidoamine” (2008).

Each structure is given as a SMILES string. Converted amounts (≈) assume the structure as drawn.

With `CCOC(=O)[C@H]1[C@H](C)O[C@@H](O[C@H]2[C@H](N(C)C)[C@@H](O)[C@H](O[C@H]3[C@@H](CC=O)C[C@@H](C)[C@@H](OC(C)=O)CN(CCCCc4ccccc4)CCCNC(=O)C[C@@H](OC(=O)CC)[C@@H]3OC)O[C@@H]2C)C[C@@]1(C)OC(C)=O`, the MIC against Staphylococcus aureus [1] was 1 µg/mL (≈ 0.994 µM); with Haemophilus influenzae [2] it was 16 µg/mL (≈ 15.9 µM); in the test with Moraxella catarrhalis [3], 0.25 µg/mL (≈ 0.248 µM); in the test on Streptococcus pneumoniae [4] it was over 128 µg/mL; in the test on Streptococcus pneumoniae [5], 0.25 µg/mL (≈ 0.248 µM); in the test on Staphylococcus aureus [6], 1 µg/mL (≈ 0.994 µM). Besides, the MIC was over 128 µg/mL in the test with Staphylococcus aureus [7]; 0.13 µg/mL (≈ 0.129 µM) in the test on Streptococcus pyogenes [8]; 0.5 µg/mL (≈ 0.497 µM) in the test on Haemophilus influenzae [9]; 32 µg/mL (≈ 31.8 µM) in the test with Streptococcus pneumoniae [10]; 0.25 µg/mL (≈ 0.248 µM) in the test with Streptococcus pneumoniae [11]; 0.25 µg/mL (≈ 0.248 µM) in the test with Streptococcus pneumoniae [12]. Further, the MIC was 0.5 µg/mL (≈ 0.497 µM) in the test on Streptococcus pyogenes [13]; 0.25 µg/mL (≈ 0.248 µM) with Staphylococcus aureus [14]; 0.25 µg/mL (≈ 0.248 µM) with Moraxella catarrhalis [15]; 2 µg/mL (≈ 1.99 µM) with Haemophilus influenzae [16]; over 128 µg/mL in the test on Streptococcus pyogenes [17]; 0.5 µg/mL (≈ 0.497 µM) in the test on Staphylococcus aureus [18]. Moreover, the MIC was 0.25 µg/mL (≈ 0.248 µM) in the test with Staphylococcus aureus [19]; over 128 µg/mL in the test with Streptococcus pneumoniae [20]; 4 µg/mL (≈ 3.98 µM) in the test with Haemophilus influenzae [21]; 32 µg/mL (≈ 31.8 µM) in the test with Streptococcus pneumoniae [22]; 0.5 µg/mL (≈ 0.497 µM) with Streptococcus pneumoniae [23].
With `CCOC(=O)[C@H]1[C@H](C)O[C@@H](O[C@H]2[C@H](N(C)C)[C@@H](O)[C@H](O[C@H]3[C@@H](CC=O)C[C@@H](C)[C@@H](OC(C)=O)CN(CCCCc4ccccc4)CCN(C)C(=O)C[C@@H](OC(=O)CC)[C@@H]3OC)O[C@@H]2C)C[C@@]1(C)OC(C)=O`, the MIC in the test with Staphylococcus aureus [1] is 2 µg/mL (≈ 1.99 µM); with Haemophilus influenzae [2], over 128 µg/mL; in the test with Moraxella catarrhalis [3], 1 µg/mL (≈ 0.994 µM); in the test on Streptococcus pneumoniae [4], over 128 µg/mL; with Streptococcus pneumoniae [5] it was 0.5 µg/mL (≈ 0.497 µM); in the test on Staphylococcus aureus [6] it was 2 µg/mL (≈ 1.99 µM). Also, the MIC against Staphylococcus aureus [7] is over 128 µg/mL; in the test with Streptococcus pyogenes [8], 0.5 µg/mL (≈ 0.497 µM); with Haemophilus influenzae [9], 4 µg/mL (≈ 3.98 µM); in the test with Streptococcus pneumoniae [10], over 128 µg/mL; in the test on Streptococcus pneumoniae [11] it was 1 µg/mL (≈ 0.994 µM); in the test on Streptococcus pneumoniae [12] it was 1 µg/mL (≈ 0.994 µM). For the same molecule, the MIC with Streptococcus pyogenes [13] is 1 µg/mL (≈ 0.994 µM); with Staphylococcus aureus [14], 1 µg/mL (≈ 0.994 µM); in the test on Moraxella catarrhalis [15], 1 µg/mL (≈ 0.994 µM); in the test with Haemophilus influenzae [16] it was 16 µg/mL (≈ 15.9 µM); in the test on Streptococcus pyogenes [17], over 128 µg/mL; in the test with Staphylococcus aureus [18], 1 µg/mL (≈ 0.994 µM). Besides, the MIC was 1 µg/mL (≈ 0.994 µM) in the test with Staphylococcus aureus [19]; over 128 µg/mL with Streptococcus pneumoniae [20]; 16 µg/mL (≈ 15.9 µM) in the test on Haemophilus influenzae [21]; over 128 µg/mL in the test on Streptococcus pneumoniae [22]; 1 µg/mL (≈ 0.994 µM) in the test with Streptococcus pneumoniae [23].
Consider `CCOC(=O)[C@H]1[C@H](C)O[C@@H](O[C@H]2[C@H](N(C)C)[C@@H](O)[C@H](O[C@H]3[C@@H](CC=O)C[C@@H](C)[C@@H](OC(C)=O)CN(CCCCc4ccccc4)CCNC(=O)C[C@@H](OC(=O)CC)[C@@H]3OC)O[C@@H]2C)C[C@@]1(C)OC(C)=O`, for which the MIC against Staphylococcus aureus [1] was 2 µg/mL (≈ 2.02 µM); in the test on Haemophilus influenzae [2], over 128 µg/mL; with Moraxella catarrhalis [3], 1 µg/mL (≈ 1.01 µM); with Streptococcus pneumoniae [4], over 128 µg/mL; with Streptococcus pneumoniae [5], 0.5 µg/mL (≈ 0.504 µM); in the test with Staphylococcus aureus [6] it was 2 µg/mL (≈ 2.02 µM). The MIC is over 128 µg/mL against Staphylococcus aureus [7]; 0.5 µg/mL (≈ 0.504 µM) with Streptococcus pyogenes [8]; 2 µg/mL (≈ 2.02 µM) with Haemophilus influenzae [9]; over 128 µg/mL in the test with Streptococcus pneumoniae [10]; 1 µg/mL (≈ 1.01 µM) in the test with Streptococcus pneumoniae [11]; 0.5 µg/mL (≈ 0.504 µM) in the test on Streptococcus pneumoniae [12]. The MIC is 1 µg/mL (≈ 1.01 µM) in the test with Streptococcus pyogenes [13]; 1 µg/mL (≈ 1.01 µM) in the test with Staphylococcus aureus [14]; 0.5 µg/mL (≈ 0.504 µM) in the test on Moraxella catarrhalis [15]; 8 µg/mL (≈ 8.06 µM) in the test on Haemophilus influenzae [16]; over 128 µg/mL in the test on Streptococcus pyogenes [17]; 1 µg/mL (≈ 1.01 µM) in the test on Staphylococcus aureus [18]. In addition, the MIC with Staphylococcus aureus [19] was 0.5 µg/mL (≈ 0.504 µM); in the test on Streptococcus pneumoniae [20], over 128 µg/mL; in the test on Haemophilus influenzae [21], 8 µg/mL (≈ 8.06 µM); with Streptococcus pneumoniae [22], over 128 µg/mL; in the test with Streptococcus pneumoniae [23] it was 0.5 µg/mL (≈ 0.504 µM).
